Test results as given in ChEMBL document CHEMBL1135477, “Antifungal agents. 10. New derivatives of 1-[(aryl)[4-aryl-1H-pyrrol-3-yl]methyl]-1H-imidazole, synthesis, anti-candida activity, and quantitative structure-analysis relationship studies” (J Med Chem, 2002).
Values after ≈ are worked out from the molar mass of the structure shown.

What was measured:
Type in all cases: functional
Candida albicans [1] = assay: In vitro antifungal activity against 40 strains of Candida albicans at pH 5.8; (range is from 1 to 32)
In short: (§1)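 Broth serial-dilution MIC against 40 clinical C. albicans isolates from hospitalized patients, grown in Sabouraud broth at pH 7.2 or 5.8. Cells were pre-grown 18 h at 37 °C, inoculated at 10³/mL, and read at 24 h, 37 °C. Doubling dilutions ran 0.25–256 μg/mL from a DMSO/water solution. MIC was the lowest concentration with no visible growth against a DMSO/water blank.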

Candida [2] = assay: Tested In vitro for antifungal activity against Candida species. at pH 7.2; (percent of resistant species at 256 ug/mL)
In short: (§2)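 Broth serial-dilution test in Sabouraud broth at pH 7.2 or 5.8, against 3 fresh clinical non-albicans isolates (two C. glabrata, one C. krusei). Inocula were 10³/mL, pre-grown 18 h at 37 °C. Compound was twofold-diluted over 0.25–256 µg/mL and read at 24 h, 37 °C for visible growth.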

Candida [3] = assay: Tested in vitro for antifungal activity against Candida species. at pH 5.8 (percent of resistant species at 256 ug/mL); in short: as §2
Candida albicans [4] = assay: In vitro antifungal activity against 40 strains of Candida albicans at pH 5.8; in short: as §1
[5] = biological target: Lanosterol 14-alpha demethylase (Candida albicans (strain SC5314 / ATCC MYA-2876) (Yeast), UniProt P10613); assay: Anticandida activity- (MIC90 compound) / (MIC90 bifonazole)
Candida albicans [6] = assay: In vitro antifungal activity against 40 strains of Candida albicans at pH 5.8; (percent of resistant species at 256 ug/mL)
In short: (§3)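 Broth serial-dilution test in Sabouraud broth at pH 7.2 or 5.8, against 40 fresh clinical C. albicans isolates from hospitalized patients. Inocula were 10³/mL, pre-grown 18 h at 37 °C in Sabouraud dextrose broth. Compound from a DMSO/water stock was twofold-diluted over 0.25–256 µg/mL. Visible growth was read at 24 h, 37 °C.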

Candida albicans [7] = assay: In vitro antifungal activity against 40 strains of Candida albicans at pH 7.2; (percent of resistant species at 256 ug/mL); in short: as §3
Candida albicans [8] = assay: In vitro antifungal activity against 40 strains of Candida albicans at pH 7.2; minimum inhibitory concentration (range is from 4 to 64); in short: as §1
Candida [9] = assay: Tested In vitro for antifungal activity against Candida species. at pH 7.2; (range is from 8 to 128)
In short: (§4)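 Liquid serial-dilution MIC against 3 freshly isolated clinical Candida strains (two C. glabrata, one C. krusei) in Sabouraud broth at pH 7.2 or 5.8. Inoculum was 10³/mL after 18 h pre-culture at 37 °C, read at 24 h, 37 °C. Range was 0.25–256 μg/mL. Endpoint was no visible growth versus a DMSO/water blank.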

Candida [10] = assay: Tested in vitro for antifungal activity against Candida species. at pH 5.8; range is from 4 to 16
In short: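 Fresh clinical isolates (two C. glabrata, one C. krusei) were pre-grown 18 h at 37 °C in Sabouraud dextrose broth. Broth double-dilution was run in Sabouraud broth at pH 5.8 or 7.2 over 0.25–256 µg/mL from a DMSO/water stock, with 10³/mL inoculum.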

Candida [11] = assay: Tested In vitro for antifungal activity against Candida species. at pH 7.2; in short: as §4
Candida [12] = assay: Tested in vitro for antifungal activity against Candida species. at pH 5.8; in short: as §4
Candida albicans [13] = assay: In vitro antifungal activity against 40 strains of Candida albicans at pH 7.2; in short: as §1
Candida [14] = assay: In vitro antifungal activity against candida Spp (Candida glabrata, Candida krusei) at pH 5.8,(percent of resistant species at 256 ug/mL); in short: as §2
Candida albicans [15] = assay: In vitro antifungal activity against 40 strains at pH 7.2 minimum inhibitory concentration
In short: (§5)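 Inocula were 10³/mL, pre-grown 18 h at 37 °C. MIC is the lowest concentration with no visible growth versus a DMSO/water blank at 24 h, 37 °C. The mean MIC is ΣMICi over the total strain number; MIC50/MIC90 cover 50%/90% of strains.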

Candida [16] = assay: Tested in vitro for antifungal activity against candida Spp (Candida glabrata, Candida krusei) at pH 7.2 (percent of resistant species at 256 ug/mL); in short: as §2
Candida albicans [17] = assay: In vitro antifungal activity against 40 strains at pH 7.2; in short: as §5
Candida [18] = assay: Tested In vitro for antifungal activity against candida Spp (Candida glabrata, Candida krusei) at pH 5.8
In short: (§6)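 Inocula were 10³/mL, pre-grown 18 h at 37 °C. MIC is the lowest concentration with no visible growth versus a blank at 24 h, 37 °C. The mean MIC is ΣMICi over the strain number; MIC50/MIC90 are also reported.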

Candida [19] = assay: Tested In vitro for antifungal activity against candida Spp (Candida glabrata, Candida krusei) at pH 7.2; in short: as §6
Candida albicans [20] = assay: Tested In vitro for antifungal activity at pH 5.8
Candida albicans [21] = assay: In vitro antifungal activity against 40 strains at pH 7.2, (percent of resistant species at 256 ug/mL); in short: as §3
Candida albicans [22] = assay: In vitro antifungal activity against 40 strains at pH 5.8,(percent of resistant species at 256 ug/mL); in short: as §3

Lanosterol 14-alpha demethylase, sequence (P10613 whole entry): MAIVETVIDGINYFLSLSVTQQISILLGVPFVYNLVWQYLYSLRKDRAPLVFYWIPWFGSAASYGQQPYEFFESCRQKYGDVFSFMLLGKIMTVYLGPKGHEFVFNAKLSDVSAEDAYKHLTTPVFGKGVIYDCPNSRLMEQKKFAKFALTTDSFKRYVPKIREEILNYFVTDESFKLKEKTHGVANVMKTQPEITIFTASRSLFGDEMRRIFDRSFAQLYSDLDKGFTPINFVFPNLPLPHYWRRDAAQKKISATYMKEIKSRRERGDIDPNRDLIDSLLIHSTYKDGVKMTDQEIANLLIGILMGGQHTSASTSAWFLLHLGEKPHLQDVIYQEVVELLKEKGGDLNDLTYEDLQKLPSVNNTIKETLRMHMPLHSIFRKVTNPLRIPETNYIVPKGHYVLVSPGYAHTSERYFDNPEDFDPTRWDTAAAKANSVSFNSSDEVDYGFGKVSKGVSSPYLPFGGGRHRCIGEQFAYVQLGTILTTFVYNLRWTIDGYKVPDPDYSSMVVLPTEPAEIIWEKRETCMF

CSc1ccc(-c2c[nH]cc2[C@H](c2ccc(Cl)cc2Cl)n2ccnc2)cc1
Range (Candida albicans [1]): 32 µg/mL
Resistance (Candida [2]): 0%
Resistance (Candida [3]): 0%
MIC (Candida albicans [4]): 7 µg/mL (≈ 16.9 µM)
MIC50 (Candida albicans [4]): 4 µg/mL (≈ 9.65 µM)
MIC90 (Candida albicans [4]): 8 µg/mL (≈ 19.3 µM)
Ratio [5]: 3
Resistance (Candida albicans [6]): 0%
Resistance (Candida albicans [7]): 0%
Range (Candida albicans [8]): 64 µg/mL
Range (Candida [9]): 128 µg/mL
Range (Candida [10]): 16 µg/mL
MIC (Candida [11]): 66.6 µg/mL (≈ 161 µM)
MIC50 (Candida [11]): 64 µg/mL (≈ 154 µM)
MIC90 (Candida [11]): 128 µg/mL (≈ 309 µM)
MIC (Candida [12]): 9.3 µg/mL (≈ 22.4 µM)
MIC50 (Candida [12]): 8 µg/mL (≈ 19.3 µM)
MIC90 (Candida [12]): 16 µg/mL (≈ 38.6 µM)
MIC (Candida albicans [13]): 9.14 µg/mL (≈ 22.1 µM)
MIC50 (Candida albicans [13]): 4 µg/mL (≈ 9.65 µM)
MIC90 (Candida albicans [13]): 8 µg/mL (≈ 19.3 µM)

CC(=O)N1CCN(c2ccc(OCC3COC(Cn4ccnc4)(c4ccc(Cl)cc4Cl)O3)cc2)CC1 (centres undefined) [KETOCONAZOLE]
Resistance (Candida [14]): 0%
Range (Candida albicans [15]): 2 µg/mL
Resistance (Candida [16]): 0%
MIC (Candida albicans [17]): 9.26 µg/mL (≈ 17.4 µM)
MIC50 (Candida albicans [17]): 8 µg/mL (≈ 15.1 µM)
MIC90 (Candida albicans [17]): 32 µg/mL (≈ 60.2 µM)
MIC (Candida [18]): 6.53 µg/mL (≈ 12.3 µM)
MIC50 (Candida [18]): 32 µg/mL (≈ 60.2 µM)
MIC90 (Candida [18]): 128 µg/mL (≈ 241 µM)
Range (Candida [18]): <0.25 µg/mL
MIC (Candida [19]): 8.6 µg/mL (≈ 16.2 µM)
MIC50 (Candida [19]): 8 µg/mL (≈ 15.1 µM)
MIC90 (Candida [19]): 16 µg/mL (≈ 30.1 µM)
Range (Candida [19]): 2 µg/mL
MIC (Candida albicans [20]): 6.35 µg/mL (≈ 11.9 µM)
Range (Candida albicans [20]): <0.25 µg/mL
Resistance (Candida albicans [21]): 0%
Resistance (Candida albicans [22]): 0%
